Reference: ChEMBL document CHEMBL1149583, “Effects of oxygen-sulfur substitution on glycosaminoglycan-priming naphthoxylosides” (Bioorg Med Chem, 2007)

Legend:
[1] = system: T-24; assay: Antiproliferative activity against human T24 cells after 96 hrs by crystal violet method; type: functional; conditions: T-24, 96 h, read-out: ED50 (the source's name)
Method in brief: (§1)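 Seeded at 3000 cells/well (T24) or 5000 cells/well (HFL-1) in DMEM with insulin 10 ng/mL, transferrin 25 ng/mL and 10% FCS. After 4 h, moved to serum-free Ham's F-12 with insulin/transferrin for 24 h. Grown with 10 ng/mL EGF plus xyloside at 25–500 µM for 96 h total. Fixed in 1% glutaraldehyde, stained with 0.1% crystal violet, Triton-lysed, read at A600. ED50 taken relative to untreated controls.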

[2] = system: CHO; assay: Antiproliferative activity against […] CHO cells; type: cell-based, Cricetulus griseus; conditions: chinese hamster
[3] = system: CHO; assay: Antiproliferative activity against heparan sulfate deficient […] CHO cells; type: cell-based, Cricetulus griseus; conditions: chinese hamster
[4] = Antiproliferative activity against human HFL1 cells after 96 hrs by crystal violet method; type: cell-based; conditions: read-out: ED50; method in brief: as §1

Row | Compound | EC50 [1] [µM] | Activity [2] | Activity [3] | GI50 at 96 h [4] [µM]
1 | Oc1ccc2cc(O[C@@H]3OC[C@@H](O)[C@H](O)[C@H]3O)ccc2c1 | 50 | Toxic | Not Active | –
2 | O[C@@H]1[C@@H](O)[C@H](Oc2ccc(S)c3ccccc23)OC[C@H]1O | 55 | – | – | 70
3 | O[C@@H]1[C@@H](O)[C@H](Oc2cccc3cccc(S)c23)OC[C@H]1O | 45 | – | – | 60
4 | O[C@@H]1[C@@H](O)[C@H](Oc2cc3ccccc3cc2S)OC[C@H]1O | 145 | – | – | 60
5 | O[C@@H]1[C@@H](O)[C@H](Oc2ccc3ccc(S)cc3c2)OC[C@H]1O | 360 | – | – | 100
6 | Oc1ccc(S[C@@H]2OC[C@@H](O)[C@H](O)[C@H]2O)c2ccccc12 | 160 | – | – | 130
7 | Oc1cccc2cccc(S[C@@H]3OC[C@@H](O)[C@H](O)[C@H]3O)c12 | 225 | – | – | 120
8 | Oc1cc2ccccc2cc1S[C@@H]1OC[C@@H](O)[C@H](O)[C@H]1O | 260 | – | – | 100
9 | Oc1ccc2ccc(S[C@@H]3OC[C@@H](O)[C@H](O)[C@H]3O)cc2c1 | 230 | – | – | 125
10 | CCCSc1cccc2c(O[C@@H]3OC[C@@H](O)[C@H](O)[C@H]3O)cccc12 | 40 | – | – | 20
11 | CCCSc1cccc2cccc(O[C@@H]3OC[C@@H](O)[C@H](O)[C@H]3O)c12 | 155 | – | – | 100
12 | CCCSc1ccc2cc(O[C@@H]3OC[C@@H](O)[C@H](O)[C@H]3O)ccc2c1 | 40 | – | – | 30
13 | CCCSc1ccc2ccc(O[C@@H]3OC[C@@H](O)[C@H](O)[C@H]3O)cc2c1 | 60 | – | – | 25
14 | CCCSc1cc2ccccc2cc1O[C@@H]1OC[C@@H](O)[C@H](O)[C@H]1O | 70 | – | – | 30
15 | O[C@@H]1[C@@H](O)[C@H](Oc2cccc3c(S)cccc23)OC[C@H]1O | 110 | – | – | 60
16 | O[C@@H]1[C@@H](O)[C@H](Oc2ccc3cc(S)ccc3c2)OC[C@H]1O | 135 | – | – | 60
17 | Oc1cccc2c(S[C@@H]3OC[C@@H](O)[C@H](O)[C@H]3O)cccc12 | 320 | – | – | 135
18 | Oc1ccc2cc(S[C@@H]3OC[C@@H](O)[C@H](O)[C@H]3O)ccc2c1 | 355 | – | – | 145
19 | CCCSc1ccc(O[C@@H]2OC[C@@H](O)[C@H](O)[C@H]2O)c2ccccc12 | 30 | – | – | 30
